# Bioassay records: PubChem BioAssay, Columbia University Molecular Screening Center
# Insulin prom act: TRM-6 insulin promoter activation; TRM-6 cells, insulin promoter eGFP reporter, imaging; plate-scaled: unstimulated 0, stimulated control 100; activation, % at 2 µM; 0.81% of 130,000 active; AID 1296;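 active means activation at 2 µM above a set limit, confirmed on inspection of the cell images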;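 further: share of cells whose green reporter signal exceeds an intensity cutoff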
#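 Material: Human fetal islet-derived TRM-6 cells with tamoxifen-inducible insulin promoter–eGFP reporter | Medium: Low-glucose (5.5 mM) medium with tamoxifen | Probe or stimulus: Tamoxifen inducer, 0.75 µM, in seeding medium | Schedule: Tamoxifen pre-incubation 15 h overnight, then compound exposure 48 h at 37 °C | Detection: High-content imaging of fixed cells with Hoechst nuclear stain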
# * marks the source's active call; other numbers are inactive results; [ ] = dose if it differs, or a comment. The entries come from a sample that favours hits as a whole.
SMILES,Insulin prom act
O=C(Nc1ccc(S(=O)(=O)N2CCCCC2c2cccnc2)cc1)c1c(F)cccc1F (stereo unspecified),0
COc1cc2c(cc1NC(=O)C(C)OC(=O)/C=C/c1ccc(OC(F)F)cc1)oc1ccccc12 (stereo unspecified),6
OC(COc1cccc(OCC(O)CN2CCOCC2)c1)CN1CCOCC1 (stereo unspecified),50
CN(C)c1ccc(CNn2cnnc2SCc2ccc(F)cc2)cc1,-6
CC1CCC2(CC1)Nc1ccccc1C(=O)N2c1ccccc1 (stereo unspecified),0
Cc1cc(C)nc(SCC(=O)N/N=C/c2cccn2-c2ccc(O)cc2)n1,106*
O=C(c1ccco1)N1CCN(S(=O)(=O)Cc2ccc(Cl)cc2)CC1,420*
CCn1c(SCC(=O)NC(=O)NC(C)(C)C)nc2ccccc21,129*
C=CCc1cccc(CNc2nc3ccccc3n2CCN2CCOCC2)c1O,169
CCC(C)NS(=O)(=O)c1ccc(OCC(=O)NCc2cccnc2)cc1 (stereo unspecified),-6
C=CCN1C(=O)c2cccc3c(N4CCCCC4)ccc(c23)C1=O,669*
CC1CCCCN1C(=O)c1ccc(COc2ccc([N+](=O)[O-])cc2)o1 (stereo unspecified),380*
CC(C)CNC(=O)CSc1nc2nn(-c3ccccc3)c(=O)c-2c2n1CCCCC2,467*
Cc1cc(C)c(C)c(Oc2ncnc(N)c2[N+](=O)[O-])c1,-3
COc1ccc(CCn2c(C)nc3c(c(=O)c4ccccc4n3C)c2=O)cc1,-3
O=C(Cc1ccc(Cl)cc1Cl)OCC(=O)N1CCN(C(=O)c2ccco2)CC1,-5
O=C(NC1CCCc2ccccc21)C1CCN(S(=O)(=O)c2ccccc2F)CC1 (stereo unspecified),0
CCOC(=O)N1CCN(S(=O)(=O)c2ccc(OCC(=O)OC)c(Cl)c2)CC1,-3
O=C(N1CCOCC1)C12CC3CC(C1)CC(c1ccccc1)(C3)C2,8
O=C(CCc1nnc(CCCCc2ccccc2)o1)NCCN1CCOC1=O,0
O=C(O)CC(SCc1ccc(C(=O)O)o1)C(=O)O (stereo unspecified),76*
CCOC(=O)C1CCCN(c2cc(=O)n(C3CCCCC3)c(=O)[nH]2)C1 (stereo unspecified),124*
Cc1nn(CC(=O)Nc2cccc(S(N)(=O)=O)c2)c(C)c1[N+](=O)[O-],-7
CCCCc1ccc(NC(=O)COc2ccc(C(=O)Nc3ccccc3OCC)cc2)cc1,-8
CCN(CC)CCCN1C(=O)C(=O)/C(=C(/O)c2ccc(C)cc2)C1c1ccccn1 (stereo unspecified),0
SMILES,Insulin prom act
CCCc1nnc(NC(=O)CCC(=O)N2CCN(CCOc3ccc(C)cc3)CC2)s1,-5
NS(=O)(=O)c1ccc(NC(=S)N2CCN(c3ccccc3Cl)CC2)cc1,-5
COc1cccc(S(=O)(=O)Nc2ccc3sc(C)nc3c2)c1,3
Cc1ccc(NC(=S)NN2CCN(C)CC2)cc1,-4
CC(C)(C)OC(=O)N[C@@H](Cc1c[nH]c2ccccc12)c1nnc(SCC(N)=O)o1,0
Cc1cc(C(F)(F)F)nn1Cc1n[nH]c(=S)n1-c1ccc(F)cc1,-8
c1ccc(-c2cc(-c3nnc4n3N=C(c3ccc5ccccc5c3)CS4)[nH]n2)cc1,-4
CCCCC1CCC(C(=O)Nc2ccccc2)CC1 (stereo unspecified),-9
COc1ccc(NC(=S)N(CCCN2CCCC(C)C2)Cc2cccs2)cc1 (stereo unspecified),0
Cc1ccc(N=Nc2ccc(O)c3ncccc23)cc1,123
CCOC(=O)C1=C(CNCCc2ccc(Cl)cc2)NC(=O)NC1c1ccc2c(c1)OCO2 (stereo unspecified),0
COc1ccc(C(=O)N2CCc3ccccc32)cc1,-6
O=C(CCCNC(=O)/C(=C\c1ccccc1F)NC(=O)c1ccccc1)OCc1ccccc1,257*
O=C(Nc1ccccc1)Nc1ccccc1C(=O)NCc1ccccc1,77*
CCOC(=O)c1cc2ccc(OC)cc2oc1=O,5
Cc1ccc(NC(=O)CN2CCN(CCN=CC3=C(O)CC(c4ccccc4)CC3=O)CC2)cc1 (stereo unspecified),7
C/C(=N/NC(=O)CSc1nc2ccccc2n1C)c1ccc(O)cc1,7
O=C(O)C1OC(Oc2cc3oc(-c4ccccc4)cc(=O)c3c(O)c2O)C(O)C(O)C1O (stereo unspecified),0
CCOc1cc(NC(=O)C2CC2)c(OCC)cc1NC(=O)c1ccccn1,3
COCCN(C(C)=O)c1nnc(-c2ccccn2)s1,-20
Cc1cccc(/C(N)=N/OC(=O)C23CC4CC(CC(C4)C2)C3)c1,0
CNC(=S)Nc1cc(C(=O)N2CCCC2)ccc1N1CCCC1,0
CCOc1ccc2nc(COC(=O)c3cccs3)c(C(=O)c3ccccc3)[n+]([O-])c2c1,6
CC(C)C(NS(=O)(=O)c1cccs1)C(=O)NCCN1CCN(c2ccccc2)CC1 (stereo unspecified),-6
CNC(=O)Nc1ccccc1C(=O)NCc1ccccc1,-4
SMILES,Insulin prom act
COCC(C)n1c(COc2ccccc2F)nnc1SCc1c(C)noc1C (stereo unspecified),0
Cc1ccc(CC2SC(=O)NC2=O)cc1Cl (stereo unspecified),9
Cc1cc(C)c(S(=O)(=O)N2CCOC2CNC(=O)C(=O)NCCc2c[nH]c3ccccc23)c(C)c1 (stereo unspecified),310*
CC(C)(CO)NC(=O)C(c1ccccc1)c1ccccc1,406*
NC(=O)CSc1nc2ccccc2n1Cc1ccccc1,6
Cc1nc2ccc(C(=O)N3CCN(c4ccccn4)CC3)cc2s1,0
O=S(=O)(c1cccs1)n1cccn1,4
Cn1cc(/C=N/NC(=O)COc2ccccc2[N+](=O)[O-])c2ccccc21,-9
CCOC(=O)c1nn(-c2ccc(C)cc2)c(C)c1C(C)=O,-73
